# Assay results from ChEMBL document CHEMBL1124724, “Steroidal A ring aryl carboxylic acids: a new class of steroid 5 alpha-reductase inhibitors” (J Med Chem, 1990).
# Legend:
# [1] = target: T1, Steroid 5-alpha-reductase (Rattus norvegicus, UniProt P24008+P31214); test: Inhibition of Steroid 5-alpha-reductase of rat ventral prostate tissue; type: tissue-based, Prostate gland
# T1 sequence (P24008 whole entry): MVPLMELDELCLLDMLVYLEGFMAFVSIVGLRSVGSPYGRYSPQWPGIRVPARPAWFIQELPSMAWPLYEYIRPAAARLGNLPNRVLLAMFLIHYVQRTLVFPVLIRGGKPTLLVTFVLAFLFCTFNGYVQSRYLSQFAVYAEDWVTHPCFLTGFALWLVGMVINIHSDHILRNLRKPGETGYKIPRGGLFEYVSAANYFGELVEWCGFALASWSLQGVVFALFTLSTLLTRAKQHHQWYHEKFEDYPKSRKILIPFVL
# T1 sequence (P31214 whole entry): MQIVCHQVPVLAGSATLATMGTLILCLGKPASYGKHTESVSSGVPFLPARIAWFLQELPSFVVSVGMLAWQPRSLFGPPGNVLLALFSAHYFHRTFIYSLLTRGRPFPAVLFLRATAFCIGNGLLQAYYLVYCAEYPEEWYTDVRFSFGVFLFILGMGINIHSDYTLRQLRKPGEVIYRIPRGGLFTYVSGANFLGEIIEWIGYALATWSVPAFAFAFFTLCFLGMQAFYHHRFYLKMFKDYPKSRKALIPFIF
# How it was run: (§1)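 Activity is total 5α-reduced products (DHT + ADIOL) by radiolabel after ethyl acetate extraction. Ki,app is given as a range across microsome preparations; >10 000 means under 50% inhibition at highest concentration.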
# [2] = Inhibition of Steroid 5-alpha-reductase of benign hyperplastic human prostatic tissue; conditions: read-out: Ki app
# How it was run: (§2)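 Ethyl acetate quench with carrier steroids; product is DHT plus ADIOL from radiolabel split. Ki,app is given as a range over several microsome preparations; >10 000 means under 50% inhibition at top concentration.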
# [3] = target: T1, Steroid 5-alpha-reductase; test: In vitro inhibition against Steroid 5-alpha-reductase of whole rat ventral prostate tissue expressed as apparent inhibition constant; type: functional, tissue-based, Prostate gland; how it was run: as §1
# [4] = target: T2, 3-oxo-5-alpha-steroid 4-dehydrogenase 2 (Homo sapiens, UniProt P31213); test: In vitro inhibition against Steroid 5-alpha-reductase of benign hyperplastic human prostatic tissue expressed as apparent inhibition constant; type: functional; conditions: read-out: Ki app; how it was run: as §2
# T2 sequence (P31213 whole entry): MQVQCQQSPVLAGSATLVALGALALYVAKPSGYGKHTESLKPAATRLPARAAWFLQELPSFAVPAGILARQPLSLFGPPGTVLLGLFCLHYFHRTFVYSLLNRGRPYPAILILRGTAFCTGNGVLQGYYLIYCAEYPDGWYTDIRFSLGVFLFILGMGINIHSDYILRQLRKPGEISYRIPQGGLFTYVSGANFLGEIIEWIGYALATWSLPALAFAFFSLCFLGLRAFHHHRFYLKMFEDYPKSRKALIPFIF
SMILES,Ki app [1],Ki [2],Ki app [3],Ki [4]
CC(C)N(C(=O)[C@H]1CC[C@H]2[C@@H]3CCc4cc(C(=O)O)ccc4[C@H]3CC[C@]12C)C(C)C,356 nM,20 nM,,
CC(C)N(C(=O)[C@H]1CC[C@H]2[C@@H]3CCc4c(ccc(C(=O)O)c4Br)[C@H]3CC[C@]12C)C(C)C,1900 nM,212 nM,,
CC(C)N(C(=O)[C@H]1CC[C@H]2[C@@H]3CCc4c(ccc(C(=O)O)c4F)[C@H]3CC[C@]12C)C(C)C,500 nM,10 nM,,
Cc1c(C(=O)O)ccc2c1CC[C@@H]1[C@@H]2CC[C@]2(C)[C@@H](C(=O)N(C(C)C)C(C)C)CC[C@@H]12,7000 nM,260 nM,,
CC(C)(C)NC(=O)[C@H]1CC[C@H]2[C@@H]3CCc4cc(C(=O)O)ccc4[C@H]3CC[C@]12C,150 nM,43 nM,,
CC(C)N(C(=O)[C@H]1CC[C@H]2[C@@H]3CCc4c(ccc(C(=O)O)c4Cl)[C@H]3CC[C@]12C)C(C)C,900 nM,120 nM,,
CC(C)N(C(=O)[C@H]1CC[C@H]2[C@@H]3CCc4c(ccc(C(=O)O)c4C#N)[C@H]3CC[C@]12C)C(C)C,> 10000 nM,200 nM,,
CC(C)N(C(=O)[C@H]1CC[C@H]2[C@@H]3CCc4cc(C(=O)O)c(Cl)cc4[C@H]3CC[C@]12C)C(C)C,200 nM,35 nM,,
CC(C)N(C(=O)[C@H]1CC[C@H]2[C@@H]3CCc4cc(C(=O)O)c(C#N)cc4[C@H]3CC[C@]12C)C(C)C,950 nM,65 nM,,
Cc1cc2c(cc1C(=O)O)CC[C@@H]1[C@@H]2CC[C@]2(C)[C@@H](C(=O)N(C(C)C)C(C)C)CC[C@@H]12,340 nM,60 nM,,
CC(C)N(C(=O)[C@H]1CC[C@H]2[C@@H]3CCc4cc(C(=O)O)c(Br)cc4[C@H]3CC[C@]12C)C(C)C,260 nM,76 nM,,
CC(C)N(C(=O)[C@H]1CC[C@H]2[C@@H]3CCc4cc(C(=O)O)c(C(=O)O)cc4[C@H]3CC[C@]12C)C(C)C,,,> 10000 nM,5000 nM
CC(C)N(C(=O)[C@H]1CCC2C3C=Cc4cc(C(=O)O)ccc4C3CC[C@@]21C)C(C)C (stereo not given in full),450 nM,30 nM,,
CC(C)N(C(=O)[C@H]1CCC2c3ccc4cc(C(=O)O)ccc4c3CC[C@@]21C)C(C)C (stereo not given in full),350 nM,36 nM,,
CC(C)(C)NC(=O)C1=CCC2C3CCc4cc(C(=O)O)ccc4C3CC[C@]12C (stereo not given in full),200 nM,60 nM,,
